Activity calls are given as the source filed them. No cut-off for these calls is given here.
What was measured:
[1] = system: HEK-293T; assay: Inhibition of HIF1 transactivation activity in HEK293T cells transfected with pGL3-5HRE-VEGF-luciferase at 0.01 to 1 uM incubated for 24 hrs under hypoxia condition by luciferase reporter gene assay; format: cell-based; details: Homo sapiens
How it was run: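 HEK-293T cells were seeded at 5 × 10³/well, left 24 h, then co-transfected with a 5×HRE (human VEGF promoter) firefly luciferase plasmid and a pRL-SV40 Renilla plasmid. Cells were exposed to hypoxia (1% O₂) with serially diluted compound (0, 0.01, 0.1, 1 μM) for 24 h, with 10 μM 17-AAG as reference. Dual-Glo readout, with firefly normalized to Renilla. Three independent experiments.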

[2] = Toxicity in C57BL/6J mouse allografted with mouse LLC cells assessed as effect on body weight at 5 mg/kg, ip dosed every 3 days for 17 days starting from 2 days after inoculation and co-treated with 5 mg/kg, ip EGFR inhibitor gefitinib; format: organism-based, Lewis lung carcinoma; details: in vivo
How it was run: (§1)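 Male C57BL/6 mice, 5−6 weeks old, were given LLC cells (2 × 10⁵ in 200 μL serum-free medium) s.c. into the dorsal flanks on Day 0. From day 2, groups of n = 5 received 5 mg/kg i.p. […]. Tumor size was measured three times a week and tumor weight at sacrifice. Statistics were versus the vehicle control.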

[3] = system: Lewis lung carcinoma cell line; assay: Antitumor activity against mouse LLC cells allografted in C57BL/6J mouse assessed as reduction tumor weight at 5 mg/kg, ip dosed every 3 days for 17 days starting from 2 days after inoculation relative to control; format: functional, organism-based; how it was run: as §1
[4] = system: Lewis lung carcinoma cell line; assay: animal or person; format: functional; details: Mus musculus, ip, read-out: TGI
[5] = system: Lewis lung carcinoma cell line; assay: Antitumor activity against mouse LLC cells allografted in C57BL/6J mouse assessed as inhibition of tumor growth at 5 mg/kg, ip dosed every 3 days for 17 days starting from 2 days after inoculation and co-treated with 5 mg/kg, ip EGFR inhibitor gefitinib relative to control; format: functional; details: read-out: TGI; how it was run: as §1
[6] = Toxicity in C57BL/6J mouse allografted with mouse LLC cells assessed as effect on body weight at 5 mg/kg, ip dosed every 3 days for 17 days starting from 2 days after inoculation; format: organism-based, Lewis lung carcinoma; details: in vivo; how it was run: as §1
[7] = system: Lewis lung carcinoma cell line; assay: Antitumor activity against mouse LLC cells allografted in C57BL/6J mouse assessed as reduction of tumor weight at 5 mg/kg, ip dosed every 3 days for 17 days starting from 2 days after inoculation and co-treated with 5 mg/kg, ip EGFR inhibitor gefitinib relative to control; format: functional, organism-based; how it was run: as §1

Row | SMILES | inhibition [1] | also measured
1 | COc1ccc(C(=O)[C@@H](C)Oc2ccc([C@@H]3CC[C@@H](c4ccc(O[C@H](C)C(=O)c5ccc(OC)c(OC)c5)c(OC)c4)N3)cc2OC)cc1OC | Dose-dependent effect | –
2 | COc1ccc(C(=O)[C@H](C)Oc2ccc(/C=C/c3ccc(O[C@H](C)C(=O)c4ccc(OC)c(OC)c4)c(OC)c3)cc2OC)cc1OC | inactive | –
3 | COc1ccc([C@@H](O)[C@@H](C)Oc2ccc([C@H]3O[C@H](c4ccc(O[C@H](C)[C@H](O)c5ccc(OC)c(OC)c5)c(OC)c4)[C@H](C)[C@H]3C)cc2OC)cc1OC | Active | Activity [2]: Non-Toxic; Activity [3]: Active; inhibition in vivo at 5 mg/kg [4]: 30%; inhibition in vivo at 5 mg/kg [5]: 80%; Activity [6]: Non-Toxic; Activity [7]: Active
4 | COc1ccc(C(=O)[C@@H](C)Oc2ccc(CC3(Cc4ccc(O[C@H](C)C(=O)c5ccc(OC)c(OC)c5)c(OC)c4)SCCCS3)cc2OC)cc1OC | inactive | –
5 | COc1ccc(C(=O)[C@@H](C)Oc2ccc(-c3cccc(-c4ccc(O[C@H](C)C(=O)c5ccc(OC)c(OC)c5)c(OC)c4)n3)cc2OC)cc1OC | inactive | –
6 | COc1ccc(C(=O)[C@@H](C)Oc2ccc([C@@H]3C[C@@H](C)[C@@H](c4ccc(O[C@H](C)C(=O)c5ccc(OC)c(OC)c5)c(OC)c4)O3)cc2OC)cc1OC | Dose-dependent effect | –
7 | COc1ccc(C(=O)[C@@H](C)Oc2ccc([C@@H]3CC[C@@H](c4ccc(O[C@H](C)C(=O)c5ccc(OC)c(OC)c5)c(OC)c4)O3)cc2OC)cc1OC | Dose-dependent effect | –
8 | C=CCN1[C@H](c2ccc(O[C@H](C)C(=O)c3ccc(OC)c(OC)c3)c(OC)c2)CC[C@H]1c1ccc(O[C@H](C)C(=O)c2ccc(OC)c(OC)c2)c(OC)c1 | inactive | –
9 | COc1ccc(C(=O)[C@@H](C)Oc2ccc([C@@H]3CCC[C@H](c4ccc(O[C@H](C)C(=O)c5ccc(OC)c(OC)c5)c(OC)c4)O3)cc2OC)cc1OC | inactive | –
10 | COc1cc2ncnc(Nc3ccc(F)c(Cl)c3)c2cc1OCCCN1CCOCC1 | – | Activity [3]: Active
11 | COc1ccc(C(=O)[C@@H](C)Oc2ccc(C3=C(c4ccc(O[C@H](C)C(=O)c5ccc(OC)c(OC)c5)c(OC)c4)CCC3)cc2OC)cc1OC | inactive | –
12 | COc1ccc(C(=O)[C@@H](C)Oc2ccc(-c3cccc(-c4ccc(O[C@H](C)C(=O)c5ccc(OC)c(OC)c5)c(OC)c4)c3)cc2OC)cc1OC | inactive | –

Source: ChEMBL document CHEMBL4610125, “Evaluation of Manassantin A Tetrahydrofuran Core Region Analogues and Cooperative Therapeutic Effects with EGFR Inhibition” (J Med Chem, 2020)
